The test system of data set [1] is Influenza A virus. Put plainly: Antiviral activity against Influenza A virus H3N2 infected in dog MDCK cells assessed as reduction of virus-induced cytopathogenicity at 250 uM. It is filed as functional, organism-based. In a few lines:
(§1)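 Confluent cell monolayers were infected with 100 CCID50 of virus while exposed to varying compound concentrations. Cytopathicity was scored once it was complete in untreated infected controls. EC50 was taken as the concentration that reduced virus-induced cytopathogenicity by 50%.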
(Cytopathic effects are the visible damage that an infection or toxin causes in cultured cells.)

Data set [2] concerns Vesicular stomatitis virus. Put plainly: Antiviral activity against Vesicular stomatitis virus infected in human HeLa cells assessed as reduction of virus-induced cytopathogenicity at 250 uM. It is filed as functional, organism-based. The method, boiled down:
as §1

The subject of a further data set is MDCK. Put plainly: Cytotoxicity against dog MDCK cells assessed as alteration of cell morphology up to 100 uM by microscopic analysis. It is filed as cell-based, Canis lupus familiaris. In a few lines:
(§2)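 Uninfected host-cell cultures were exposed to compound and examined by microscopy. Cytotoxicity was expressed as the minimum cytotoxic concentration (MCC) causing a microscopically detectable alteration of normal cell morphology.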

Data set [3] relates to Respiratory syncytial virus. Put plainly: Antiviral activity against Respiratory syncytial virus long infected in human HeLa cells assessed as reduction of virus-induced cytopathogenicity at 250 uM. It is filed as functional, organism-based. The method, boiled down: (§3)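 Confluent monolayers (HEL fibroblasts, Vero, or HeLa cells as listed) were infected with 100 CCID50 of virus in the presence of varying compound concentrations. Virus-induced cytopathicity or plaque formation was scored once cytopathicity was complete in untreated infected controls. EC50 was taken as the concentration reducing cytopathogenicity or plaque formation by 50%.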

Another data set has as its system Human respirovirus 3. Put plainly: Antiviral activity against Parainfluenza virus 3 infected in african green monkey Vero cells assessed as reduction of virus-induced cytopathogenicity at 250 uM. It is filed as functional, organism-based. In a few lines: as §3
Data set [4] concerns Human alphaherpesvirus 1. Put plainly: Antiviral activity against Herpes simplex virus 1 KOS infected in human HEL cells assessed as reduction of virus-induced cytopathogenicity at 250 uM. It is filed as functional, organism-based. In a few lines:
as §3

A further data set relates to Feline coronavirus. Put plainly: Antiviral activity against Feline coronavirus infected in cat CRFK cells assessed as reduction of virus-induced cytopathogenicity at 250 uM. It is filed as functional, organism-based.
Data set [5] relates to Human immunodeficiency virus 1. Put plainly: Antiviral activity against Human immunodeficiency virus 1 3B infected in human CEM cells assessed as reduction of virus-induced giant cell formation at 250 uM after 4 to 5 days. It is filed as functional, organism-based. Particulars: CCRF-CEM. In a few lines: (§4)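 CEM cells at 3 × 10^5 cells/mL were infected with HIV at 100 CCID50 per mL in the presence of compound dilutions. They were held 4–5 days at 37 °C in humidified CO2. Syncytium (giant cell) formation was scored microscopically, and EC50 was taken as the concentration inhibiting giant cell formation by 50%.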

The next data set relates to Influenza B virus. Put plainly: Antiviral activity against Influenza B virus infected in dog MDCK cells assessed as reduction of virus-induced cytopathogenicity at 250 uM. It is filed as functional, organism-based. In a few lines:
as §1

Data set [6] relates to Influenza A virus. Put plainly: Antiviral activity against Influenza A virus H1N1 infected in dog MDCK cells assessed as reduction of virus-induced cytopathogenicity at 250 uM. It is filed as functional, organism-based. The method, boiled down: as §1
A further data set deals with HeLa. Put plainly: Cytotoxicity against human HeLa cells assessed as alteration of cell morphology up to 100 uM by microscopic analysis. It is filed as cell-based. The method, boiled down: as §2
Data set [7] relates to Mammalian orthoreovirus 1. Put plainly: Antiviral activity against Reovirus 1 infected in african green monkey Vero cells assessed as reduction of virus-induced cytopathogenicity at 250 uM. It is filed as functional, organism-based. The method, boiled down: as §3
The subject of the next data set is Human alphaherpesvirus 2. Put plainly: Antiviral activity against Herpes simplex virus 2 G infected in human HEL cells assessed as reduction of virus-induced cytopathogenicity at 250 uM. It is filed as functional, organism-based. Particulars: strain G. The method, boiled down: as §3
The subject of the next data set is Sindbis virus. Put plainly: Antiviral activity against Sindbis virus infected in african green monkey Vero cells assessed as reduction of virus-induced cytopathogenicity at 250 uM. It is filed as functional, organism-based. The method, boiled down:
as §3

A further data set has as its system Punta Toro virus. Put plainly: Antiviral activity against Punta Toro virus infected in african green monkey Vero cells assessed as reduction of virus-induced cytopathogenicity at 250 uM. It is filed as functional, organism-based. In a few lines:
as §3

The subject of the next data set is HEL. Put plainly: Cytotoxicity against human HEL cells assessed as alteration of cell morphology up to 100 uM by microscopic analysis. It is filed as cell-based. The method, boiled down:
as §2

The nature of data set [8]: Cytotoxicity against cat CRFK cells assessed as alteration of cell morphology up to 100 uM by microscopic analysis. It is filed as cell-based, Felis catus. In a few lines: as §2
A further data set has as its system Felid alphaherpesvirus 1. Put plainly: Antiviral activity against Feline herpes virus infected in cat CRFK cells assessed as reduction of virus-induced cytopathogenicity at 250 uM. It is filed as functional, organism-based.
The test system of data set [9] is Vesicular stomatitis virus. Put plainly: Antiviral activity against Vesicular stomatitis virus infected in human HEL cells assessed as reduction of virus-induced cytopathogenicity at 250 uM. It is filed as functional, organism-based. The method, boiled down:
as §1

In the next data set the test system is Coxsackievirus B4. Put plainly: Antiviral activity against Coxsackievirus B4 infected in african green monkey Vero cells assessed as reduction of virus-induced cytopathogenicity at 250 uM. It is filed as functional, organism-based. In a few lines: as §3
Data set [10] deals with Human alphaherpesvirus 1. Put plainly: Antiviral activity against thymidine kinase-deficient, ACV-resistant Herpes simplex virus 1 KOS infected in human HEL cells assessed as reduction of virus-induced cytopathogenicity at 250 uM. It is filed as functional, organism-based. The method, boiled down: as §1
The test system of data set [11] is Human immunodeficiency virus 2. Put plainly: Antiviral activity against Human immunodeficiency virus 2 ROD infected in human CEM cells assessed as reduction of virus-induced giant cell formation at 250 uM after 4 to 5 days. It is filed as functional, organism-based. Particulars: CCRF-CEM. In a few lines:
as §4

The subject of another data set is Vero. Put plainly: Cytotoxicity against african green monkey Vero cells assessed as alteration of cell morphology up to 100 uM by microscopic analysis. It is filed as cell-based. Particulars: chlorocebus sabaeus. In a few lines: as §2

Calls of active or inactive are those of the source. No rule for the calls is given here.

Regarding `CCOP(=O)(OCC)[C@H]1C[C@H](C(=O)Nc2cccc(C#N)c2)ON1C` (racemic), the inhibition entry (in the data set on Influenza A virus [1]; in [2]; in data set [3]; with Human respirovirus 3; in the data set on Human alphaherpesvirus 1 [4]; with Feline coronavirus) was “inactive” in each case. Further, the inhibition result (in data set [5]; with Influenza B virus; in the data set on Influenza A virus [6]; in data set [7]; in the data set on Human alphaherpesvirus 2; in the data set with Sindbis virus) was “inactive” in each case. The inhibition entry (with Punta Toro virus; in the data set with Felid alphaherpesvirus 1; in [9]; in the data set on Coxsackievirus B4; with Human alphaherpesvirus 1 [10]; in data set [11]) was “inactive” in each case. The Activity result (in the data set with MDCK; in the data set on HeLa; with HEL; in data set [8]; with Vero) was “Non-toxic” each time.
Take `CCOP(=O)(OCC)[C@H]1C[C@H](C(=O)Nc2cccc(OC)c2)ON1C` (racemic): the inhibition entry (in the data set with Influenza A virus [1]; in data set [2]; in data set [3]; with Human respirovirus 3; in the data set on Human alphaherpesvirus 1 [4]; with Feline coronavirus) was “inactive” throughout. In addition, the inhibition result (in data set [5]; in the data set on Influenza B virus; in the data set with Influenza A virus [6]; in [7]; in the data set on Human alphaherpesvirus 2; with Sindbis virus) was “inactive” each time. Further, the inhibition result (in the data set with Punta Toro virus; in the data set with Felid alphaherpesvirus 1; in data set [9]; in the data set with Coxsackievirus B4; with Human alphaherpesvirus 1 [10]; in data set [11]) was “inactive” in each case. In addition, the Activity result (in the data set on MDCK; in the data set with HeLa; with HEL; in [8]; in the data set on Vero) was “Non-toxic” in each case.
Take `CCOP(=O)(OCC)[C@H]1C[C@H](C(=O)Nc2cc(OC)c(OC)cc2C#N)ON1C` (mixture of isomers): the inhibition result (with Influenza A virus [1]; in data set [2]; in data set [3]; in the data set with Human respirovirus 3; in the data set with Human alphaherpesvirus 1 [4]; with Feline coronavirus) was “inactive” throughout. Besides, the inhibition result (in [5]; in the data set with Influenza B virus; with Influenza A virus [6]; in data set [7]; with Human alphaherpesvirus 2; in the data set on Sindbis virus) was “inactive” each time. Further, the inhibition result (in the data set with Punta Toro virus; with Felid alphaherpesvirus 1; in data set [9]; with Coxsackievirus B4; in the data set on Human alphaherpesvirus 1 [10]; in [11]) was “inactive” throughout. The Activity entry (in the data set on MDCK; in the data set on HeLa; in the data set on HEL; in data set [8]; in the data set on Vero) was “Non-toxic” in each case.
As to `CCOP(=O)(OCC)[C@H]1C[C@H](C(=O)Nc2cc(OC)c(OC)cc2C(C)=O)ON1C` (mixture of isomers), the inhibition entry (with Influenza A virus [1]; in data set [2]; in [3]; in the data set on Human respirovirus 3; in the data set on Human alphaherpesvirus 1 [4]; with Feline coronavirus) was “inactive” throughout. In addition, the inhibition entry (in data set [5]; with Influenza B virus; in the data set with Influenza A virus [6]; in data set [7]; in the data set with Human alphaherpesvirus 2; with Sindbis virus) was “inactive” in each case. The inhibition entry (in the data set with Punta Toro virus; with Felid alphaherpesvirus 1; in data set [9]; in the data set with Coxsackievirus B4; with Human alphaherpesvirus 1 [10]; in data set [11]) was “inactive” in each case. The Activity result (with MDCK; with HeLa; with HEL; in [8]; with Vero) was “Non-toxic” in each case.
As to `CCOP(=O)(OCC)[C@H]1C[C@H](C(=O)Nc2ccccc2C(C)=O)ON1C` (mixture of isomers), the inhibition entry (in the data set with Influenza A virus [1]; in [2]; in data set [3]; in the data set with Human respirovirus 3; in the data set with Human alphaherpesvirus 1 [4]; in the data set with Feline coronavirus) was “inactive” each time. Also, the inhibition entry (in [5]; with Influenza B virus; in the data set with Influenza A virus [6]; in data set [7]; with Human alphaherpesvirus 2; in the data set with Sindbis virus) was “inactive” throughout. Also, the inhibition result (with Punta Toro virus; with Felid alphaherpesvirus 1; in [9]; in the data set on Coxsackievirus B4; with Human alphaherpesvirus 1 [10]; in data set [11]) was “inactive” throughout. In addition, the Activity entry (in the data set with MDCK; with HeLa; with HEL; in data set [8]; in the data set with Vero) was “Non-toxic” in each case.
As for `CCOP(=O)(OCC)[C@H]1C[C@H](C(=O)Nc2cccc([N+](=O)[O-])c2)ON1C` (mixture of isomers), the inhibition entry (in the data set with Influenza A virus [1]; in [2]; in [3]; with Human respirovirus 3; in the data set on Human alphaherpesvirus 1 [4]; in the data set on Feline coronavirus) was “inactive” throughout. Besides, the inhibition entry (in data set [5]; in the data set with Influenza B virus; with Influenza A virus [6]; in [7]; with Human alphaherpesvirus 2; in the data set with Sindbis virus) was “inactive” each time. The inhibition entry (in the data set with Punta Toro virus; in the data set on Felid alphaherpesvirus 1; in [9]; in the data set with Coxsackievirus B4; in the data set with Human alphaherpesvirus 1 [10]; in [11]) was “inactive” throughout. Besides, the Activity entry (in the data set with MDCK; with HeLa; in the data set with HEL; in data set [8]; in the data set with Vero) was “Non-toxic” in each case.

The record behind these values is ChEMBL document CHEMBL2331506, “Design, synthesis, antiviral and cytostatic evaluation of novel isoxazolidine nucleotide analogues with a carbamoyl linker” (Bioorg Med Chem, 2013).
